In ChEMBL document CHEMBL4402612, “Heterodimeric Analogues of the Potent Y1R Antagonist 1229U91, Lacking One of the Pharmacophoric C-Terminal Structures, Retain Potent Y1R Affinity and Show Improved Selectivity over Y4R” (J Med Chem, 2020):
Positions of bridges follow the written chain, without caps; N, C: chain ends. Non-standard residues stand in square brackets, D forms with d. Residues, ends and D or L forms follow the SMILES beside them. Chains are numbered I, II in the order given. Dap = NC[C@H](N)C(=O)O

What was measured:
[1] = molecular target: T1, Neuropeptide Y receptor type 1 (Homo sapiens) (UniProt P25929); assay: Potency index, ratio of Ki of compound to Ki of 1229U91 for displacement of (sCy5)-[Lys2 Arg4]-BVD15 from GFP-tagged Y1R in human HEK293T cells assessed as inhibitory constant incubated for 5 mins followed by (sCy5)-[Lys2 Arg4]-BVD15 addition and measured after 30 mins by fluorescence based assay
T1 sequence (whole entry): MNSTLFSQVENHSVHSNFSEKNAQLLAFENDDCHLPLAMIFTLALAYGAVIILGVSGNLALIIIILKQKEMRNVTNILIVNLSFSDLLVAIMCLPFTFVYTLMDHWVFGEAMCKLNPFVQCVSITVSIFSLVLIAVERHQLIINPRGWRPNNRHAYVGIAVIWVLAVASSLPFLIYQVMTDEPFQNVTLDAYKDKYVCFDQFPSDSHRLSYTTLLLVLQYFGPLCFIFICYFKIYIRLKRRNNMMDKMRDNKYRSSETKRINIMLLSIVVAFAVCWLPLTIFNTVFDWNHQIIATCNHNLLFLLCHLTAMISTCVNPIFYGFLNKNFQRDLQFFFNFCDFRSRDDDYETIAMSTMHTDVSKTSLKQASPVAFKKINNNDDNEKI

[2] = molecular target: T2, Neuropeptide Y receptor type 4 (Homo sapiens, UniProt P50391); assay: Agonist activity at Y4R in human HEK293T cells assessed as increase in beta-arrestin recruitment incubated for 60 mins by Hoechst 33342 dye based fluorescence analysis relative to pancreatic polypeptide
[3] = molecular target: T2, Neuropeptide Y receptor type 4; assay: Displacement of (sCy5)-[Lys2 Arg4]-BVD15 from GFP-tagged Y4R in human HEK293T cells assessed as inhibitory constant incubated for 5 mins followed by (sCy5)-[Lys2 Arg4]-BVD15 addition and measured after 30 mins by fluorescence based assay; type: cell-based
Method in brief: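 Competitors (10^-10–10^-6 M) added in HBSS/0.1% BSA with H33342 for 5 min, then 100 nM final (sCy5)-[Lys²Arg⁴]-BVD15 for 30 min at 37 °C. Washed and imaged confocally; granule counts per cell. Non-specific binding with 100 nM PP.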

[4] = molecular target: T2, Neuropeptide Y receptor type 4; assay: Agonist activity at Y4R in human HEK293T cells assessed as increase in beta-arrestin recruitment incubated for 60 mins by Hoechst 33342 dye based fluorescence analysis
[5] = species: Homo sapiens; assay: Selectivity index, ratio of Ki of GFP-tagged Y4R in human HEK293T cells to Ki GFP-tagged Y1R in human HEK293T cells; type: cell-based
Method in brief: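 Ratio of mean Ki values, Y4/Y1, from whole-cell competition binding in tetracycline-induced 293TR Y1-GFP or Y4-GFP cells. Tracer was 100 nM (sCy5)-[Lys²Arg⁴]-BVD15, added after 5 min competitor preincubation, then 30 min at 37 °C, with imaging read-out.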

[6] = molecular target: T3, Neuropeptide Y receptor type 1 (Homo sapiens, UniProt P25929); assay: Displacement of (sCy5)-[Lys2 Arg4]-BVD15 from GFP-tagged Y1R in human HEK293T cells assessed as inhibitory constant incubated for 5 mins followed by (sCy5)-[Lys2 Arg4]-BVD15 addition and measured after 30 mins by fluorescence based assay; type: cell-based
T3 sequence (P25929 whole entry): T1 sequence (whole entry)

T2 sequence (P50391 whole entry): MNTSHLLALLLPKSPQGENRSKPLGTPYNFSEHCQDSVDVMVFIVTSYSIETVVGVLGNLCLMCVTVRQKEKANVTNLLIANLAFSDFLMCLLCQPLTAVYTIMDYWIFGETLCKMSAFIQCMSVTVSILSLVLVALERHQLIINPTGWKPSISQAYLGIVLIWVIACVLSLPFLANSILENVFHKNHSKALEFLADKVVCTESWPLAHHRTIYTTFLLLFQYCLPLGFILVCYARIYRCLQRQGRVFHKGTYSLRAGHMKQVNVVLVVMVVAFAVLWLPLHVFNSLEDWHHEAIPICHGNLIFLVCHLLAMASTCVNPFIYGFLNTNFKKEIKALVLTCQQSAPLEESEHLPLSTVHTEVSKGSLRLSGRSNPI

Ki ratio [1]: 2
Rmax [2]: 49.1%
Ki [3]: 245 nM
EC50 [4]: 7.59 nM
Ki [6]: 0.575 nM
Structure (SMILES): CC[C@H](C)[C@H](N)C(=O)N[C@H]1CCC(=O)NC[C@@H](C(=O)N[C@@H](Cc2ccc(O)cc2)C(=O)N[C@@H](CCCNC(=N)N)C(=O)N[C@@H](CC(C)C)C(=O)N[C@@H](CCCNC(=N)N)C(=O)N[C@@H](Cc2ccc(O)cc2)C(N)=O)NC(=O)[C@@H]2CCCN2C(=O)[C@@H](NC(=O)[C@@H](N)[C@@H](C)CC)CCC(=O)NC[C@@H](C(=O)N[C@@H](Cc2ccc(O)cc2)C(=O)N[C@@H](C)C(=O)N[C@@H](CC(C)C)C(=O)N[C@@H](CCCNC(=N)N)C(=O)N[C@@H](Cc2ccc(O)cc2)C(N)=O)NC(=O)[C@@H]2CCCN2C1=O (I: H-IEP[Dap]YALRY-NH2 / II: H-IEP[Dap]YRLRY-NH2; amide I:2-II:4, I:4-II:2)
Ratio Ki [5]: 419
